The test system of data set [1] is HEK293. Description: Inhibition of c-AMP production in HEK (EBNA) cells was determined by c-AMP assay. It counts as functional, HEK293-EBNA. Particulars: Homo sapiens. The essentials: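 Functional cAMP read-out in HEK (EBNA) cells expressing the receptor: antagonism scored as reversal of EP3-mediated inhibition of cAMP production; EP2 activity scored as stimulation of cAMP production.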

Data set [2] in a line: Clearance in rats after 10 mg/kg peroral and 5 mg/kg intravenous administration as sodium salts. Particulars: rat, in vivo. The data set is classed as ADME, organism-based. The method, boiled down: (§1)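 Male Sprague–Dawley rats, 300–400 g. Oral bioavailability, clearance (mL/min/kg), Cmax (µM, with time of peak) and half-life derived from plasma profiles.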
Data set [3] addresses T1, Prostaglandin E2 receptor EP3 subtype (Homo sapiens, UniProt P43115).
T1 sequence (P43115 whole entry): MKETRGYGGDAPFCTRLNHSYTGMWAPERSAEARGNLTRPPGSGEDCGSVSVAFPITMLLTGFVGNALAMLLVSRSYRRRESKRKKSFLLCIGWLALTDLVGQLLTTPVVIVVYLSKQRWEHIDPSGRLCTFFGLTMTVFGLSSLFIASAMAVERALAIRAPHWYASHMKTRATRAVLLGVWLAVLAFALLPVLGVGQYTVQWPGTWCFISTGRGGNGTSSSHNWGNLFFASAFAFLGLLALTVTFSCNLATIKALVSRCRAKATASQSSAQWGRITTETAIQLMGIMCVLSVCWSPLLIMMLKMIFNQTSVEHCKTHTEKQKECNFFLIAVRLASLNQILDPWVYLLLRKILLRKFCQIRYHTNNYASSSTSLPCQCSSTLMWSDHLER
Description: Binding affinity for human prostanoid EP3 receptor.

A short description of data set [4]: Bioavailability in rat (dose 10 mg/kg p.o. and 5 mg/kg i.v.) (dosed as sodium salt). It counts as ADME, organism-based. Particulars: in vivo, po. The method, boiled down: as §1
For data set [5], the target named is Prostaglandin E2 receptor EP2 subtype (Homo sapiens, UniProt P43116). As to the kind of experiment: Binding affinity for human prostanoid EP2 receptor.
Data set [6] in a line: Maximum concentration in rats after 10 mg/kg peroral and 5 mg/kg intravenous administration as sodium salts. The data set is classed as ADME, organism-based. Particulars: rat, in vivo, po. The essentials: as §1
A short description of data set [7]: Half life in rats after 10 mg/kg peroral and 5 mg/kg intravenous administration as sodium salts. Particulars: rat, in vivo. It counts as ADME, organism-based. The essentials: as §1
Data set [8] concerns the target Prostaglandin E2 receptor EP4 subtype (Homo sapiens, UniProt P35408). As to the kind of experiment: Binding affinity for human prostanoid EP4 receptor.
Data set [9] has as its target T2, Prostaglandin E2 receptor EP1 subtype (Homo sapiens, UniProt P34995).
T2 sequence (P34995 whole entry): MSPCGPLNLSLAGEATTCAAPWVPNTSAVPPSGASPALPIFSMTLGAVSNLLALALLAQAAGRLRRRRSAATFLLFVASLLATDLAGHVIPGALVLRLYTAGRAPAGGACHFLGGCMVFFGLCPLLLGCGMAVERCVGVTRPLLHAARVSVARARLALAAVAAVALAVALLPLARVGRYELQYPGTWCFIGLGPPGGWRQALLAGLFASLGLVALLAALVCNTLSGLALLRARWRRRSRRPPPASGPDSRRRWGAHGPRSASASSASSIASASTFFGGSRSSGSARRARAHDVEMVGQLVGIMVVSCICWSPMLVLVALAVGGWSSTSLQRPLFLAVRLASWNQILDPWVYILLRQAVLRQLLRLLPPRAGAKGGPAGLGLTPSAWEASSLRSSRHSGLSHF
Description: Binding affinity for human prostanoid EP1 receptor.

In data set [10] the test system is HEK293. Description: Stimulation of c-AMP production in HEK (EBNA) cells was determined by c-AMP assay. The conditions noted are these: Homo sapiens.

Sequence of Prostaglandin E2 receptor EP2 subtype (P43116 whole entry): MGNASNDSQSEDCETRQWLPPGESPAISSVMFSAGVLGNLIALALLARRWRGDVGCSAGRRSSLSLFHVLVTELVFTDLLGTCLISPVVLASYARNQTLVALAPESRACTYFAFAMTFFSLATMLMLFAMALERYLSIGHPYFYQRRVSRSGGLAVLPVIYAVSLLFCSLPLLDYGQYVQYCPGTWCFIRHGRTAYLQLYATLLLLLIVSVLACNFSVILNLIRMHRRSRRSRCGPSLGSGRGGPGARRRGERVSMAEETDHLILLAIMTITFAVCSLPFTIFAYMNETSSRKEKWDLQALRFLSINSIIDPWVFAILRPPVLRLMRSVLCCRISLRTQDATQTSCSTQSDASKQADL
Sequence of Prostaglandin E2 receptor EP4 subtype (P35408 whole entry): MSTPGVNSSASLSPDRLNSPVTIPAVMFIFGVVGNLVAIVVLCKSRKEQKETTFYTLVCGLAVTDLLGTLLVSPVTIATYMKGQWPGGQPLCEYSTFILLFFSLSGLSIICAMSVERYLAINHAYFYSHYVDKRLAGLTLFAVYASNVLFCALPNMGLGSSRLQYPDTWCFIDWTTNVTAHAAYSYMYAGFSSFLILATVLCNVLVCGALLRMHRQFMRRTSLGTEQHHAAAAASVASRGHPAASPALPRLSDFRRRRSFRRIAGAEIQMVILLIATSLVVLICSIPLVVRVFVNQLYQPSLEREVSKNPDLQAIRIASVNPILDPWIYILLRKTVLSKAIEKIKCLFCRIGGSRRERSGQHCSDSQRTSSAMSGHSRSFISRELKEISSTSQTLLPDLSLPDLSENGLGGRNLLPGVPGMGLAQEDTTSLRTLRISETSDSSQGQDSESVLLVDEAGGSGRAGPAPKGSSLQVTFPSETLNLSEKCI

The Ki is a measure of affinity in units of concentration, obtained from inhibition or displacement. Read a low Ki as tighter binding. For orientation: bioavailability means the share of a dose that reaches the circulation, judged against a reference dose that is usually intravenous. Broadly, the Cmax is the peak of the concentration-time curve. A word on the half-life: it is the time in which the quantity being followed falls by half. Regarding `Cc1cccc(/C=C/Cc2ccccc2/C=C/C(=O)O)c1OCc1ccccc1.Cc1cccc(C/C=C/c2ccccc2/C=C/C(=O)O)c1OCc1ccccc1` (stereo in doubt; 2a/3a), in the data set on HEK293 [1], the Kb is 32 nM. Moreover, the clearance in data set [2] came to 10 mL/min/kg. In addition, the Ki came to 9 nM in data set [3], 860 nM in data set [5], 2000 nM in [8] and 19000 nM in [9]. In addition, the bioavailability in data set [4] amounted to 97%. The peak concentration (Cmax) in data set [6] worked out at 22 µM. Further, the half-life in data set [7] is 2 h.

The compound `Cc1cccc(C(O)/C=C/c2ccccc2/C=C/C(=O)O)c1OCc1c(Cl)cccc1Cl` (configuration not stated) yielded a Kb with HEK293 [1] of 30 nM. For the same compound, the Ki in data set [3] is 9 nM; in data set [5], 3900 nM; in [8], 1000 nM; in data set [9] it was 13000 nM.

For `Cc1cccc(CCCc2ccccc2CCC(=O)O)c1OCc1ccccc1`, the Ki amounted to 65 nM in data set [3], 940 nM in [5], 440 nM in [8] and 23000 nM in [9].

On to `Cc1cccc(/C=C/Cc2ccccc2CC(=O)O)c1OCc1ccccc1.Cc1cccc(C/C=C/c2ccccc2CC(=O)O)c1OCc1ccccc1`, for which the Ki was 3400 nM in data set [3], 2900 nM in [5], 4300 nM in data set [8] and 21000 nM in [9].

Turning to `Cc1cccc(/C=C/Cc2ccccc2/C=C/C(=O)O)c1OCc1c(Cl)cccc1Cl`, in the data set with HEK293 [1], the Kb worked out at 6 nM. In data set [2], the clearance was found to be 5.8 mL/min/kg. Further, the Ki stood at 3 nM in [3], 5400 nM in data set [5], 620 nM in [8] and 6700 nM in [9]. The bioavailability in data set [4] worked out at 74%. The Cmax in data set [6] came out at 25 µM. The half-life in [7] is 2 h.

Consider `O=C(O)/C=C/c1ccccc1/C=C/Cc1cccc(OCc2ccccc2)c1.O=C(O)/C=C/c1ccccc1C/C=C\c1cccc(OCc2ccccc2)c1`, for which, in the data set on HEK293 [1], the Kb was 62 nM. The Ki is 50 nM in data set [3], 18 nM in data set [5], 450 nM in data set [8] and 14000 nM in data set [9].

In the case of `COc1cccc(CCCc2ccccc2/C=C/C(=O)O)c1OCc1ccccc1`, in the data set on HEK293 [1], the Kb worked out at 29 nM. Besides, the inhibitory constant (Ki) in [3] was 19 nM; in [5], 1100 nM; in data set [8] it was 4300 nM; in data set [9], more than 9000 nM.

For `Cc1cccc(/C=C/Cc2ccccc2/C=C/C(=O)O)c1OCc1ccccc1.Cc1cccc(C/C=C/c2ccccc2/C=C/C(=O)O)c1OCc1ccccc1` (stereo in doubt; 2a), the values for the Ki in data set [3], in [5] and in [8] were 13 nM, 550 nM and 1200 nM, respectively.

Consider `Cc1cccc(/C=C/Cc2ccccc2/C=C/C(=O)O)c1O`, for which the Kb in the data set on HEK293 [1] was 28 nM. For the same compound, the Ki turned out to be 10 nM in data set [3], 7300 nM in data set [5], 1600 nM in [8] and 68000 nM in data set [9].

Turning to `Cc1cccc(/C=C\Cc2ccccc2C(=O)O)c1OCc1ccccc1.Cc1cccc(C/C=C/c2ccccc2C(=O)O)c1OCc1ccccc1`, the Ki in [3] came out at 2700 nM; in data set [5], 7100 nM; in [8], 5700 nM; in data set [9] it was 16000 nM.

For the compound `O=C(O)/C=C/c1ccccc1/C=C/Cc1ccccc1.O=C(O)/C=C/c1ccccc1C/C=C/c1ccccc1`, the Ki was 100 nM in data set [3], 1400 nM in data set [5], 4400 nM in data set [8] and more than 100000 nM in data set [9].

In the case of `Cc1cccc(/C=C/Cc2ccccc2/C=C/C(=O)O)c1OCc1ccccc1`, the Kb with HEK293 [1] is 17 nM.

As for `Cc1cccc(/C=C/Cc2ccc(/C=C/C(=O)O)cc2)c1OCc1ccccc1.Cc1cccc(C/C=C\c2ccc(/C=C/C(=O)O)cc2)c1OCc1ccccc1`, the Ki in data set [3] was 2900 nM; in data set [5], 1700 nM; in data set [8], 5500 nM; in data set [9], more than 30000 nM.

Turning to `COc1ccc(/C=C/Cc2ccccc2/C=C/C(=O)O)cc1.COc1ccc(C/C=C/c2ccccc2/C=C/C(=O)O)cc1`, the Ki is 68 nM in [3], 2500 nM in data set [5], 6200 nM in data set [8] and more than 100000 nM in [9].

As for `O=C(O)/C=C/c1ccccc1/C=C/c1ccccc1OCc1ccccc1`, in data set [2], the clearance stood at 16 mL/min/kg. Moreover, the Ki turned out to be 1400 nM in [3], 8 nM in [5], 2800 nM in [8] and 45000 nM in data set [9]. In [4], the bioavailability was found to be 17%. Besides, the peak concentration (Cmax) in data set [6] stood at 1.7 µM. Besides, the half-life in [7] was 2 h. The same compound gave a Kb with HEK293 [10] of 3 nM.

Regarding `Cc1cccc(CCCc2ccccc2/C=C/C(=O)O)c1OCc1ccccc1`, the Kb with HEK293 [1] was found to be 38 nM. Also, the Ki was 13 nM in data set [3], 380 nM in [5], 2900 nM in data set [8] and more than 10000 nM in data set [9].

`COc1cc(/C=C\Cc2ccccc2/C=C/C(=O)O)ccc1OCc1ccccc1.COc1cc(C/C=C/c2ccccc2/C=C/C(=O)O)ccc1OCc1ccccc1` displayed a Kb in the data set on HEK293 [1] of 6 nM. The Ki was 8 nM in data set [3], 750 nM in data set [5], 610 nM in data set [8] and more than 20000 nM in data set [9].

With `O=C(O)/C=C/c1ccccc1/C=C/Cc1cccc(CO)c1OCc1c(Cl)cccc1Cl.O=C(O)/C=C/c1ccccc1C/C=C/c1cccc(CO)c1OCc1c(Cl)cccc1Cl`, the Ki in data set [3] stood at 13 nM; in [5], 2500 nM; in data set [8], 740 nM; in [9], 7100 nM.

Turning to `Cc1cccc(/C=C/Cc2ccccc2/C=C/C(=O)O)c1OCc1ccc(F)cc1`, the Kb with HEK293 [1] is 4 nM. For the same compound, the Ki in data set [3] came out at 7 nM; in [5], 4100 nM; in [8], 2400 nM; in data set [9] it was 17000 nM.

In turn, `O=C(O)/C=C/c1ccccc1/C=C/Cc1ccccc1OCc1ccccc1.O=C(O)/C=C/c1ccccc1C/C=C\c1ccccc1OCc1ccccc1` came in with a Kb with HEK293 [1] of 50 nM. For the same compound, the inhibitory constant (Ki) in data set [3] worked out at 25 nM; in data set [5] it was 680 nM; in data set [8] it was 1000 nM; in data set [9], 24000 nM.

Take `Cc1cccc(/C=C/C(O)c2ccccc2/C=C/C(=O)O)c1OCc1c(Cl)cccc1Cl` (configuration not stated): the Kb in the data set with HEK293 [1] came to 30 nM. Moreover, the Ki worked out at 10 nM in [3], 2100 nM in data set [5], 930 nM in [8] and 3000 nM in data set [9].

Regarding `CC(=O)c1ccc(OCc2ccccc2)c(/C=C/Cc2ccccc2/C=C/C(=O)O)c1.CC(=O)c1ccc(OCc2ccccc2)c(C/C=C/c2ccccc2/C=C/C(=O)O)c1`, the Ki in [3] is 260 nM; in data set [5], 8700 nM; in data set [8], 830 nM; in [9] it was 2800 nM.

As for `Cc1cccc(/C=C/Cc2cccc(/C=C/C(=O)O)c2)c1OCc1ccccc1.Cc1cccc(C/C=C/c2cccc(/C=C/C(=O)O)c2)c1OCc1ccccc1`, the Ki stood at 2000 nM in data set [3], 630 nM in [5], 3100 nM in data set [8] and 21000 nM in [9].

The values are drawn from ChEMBL document CHEMBL1144264, “Structure-activity relationship studies on ortho-substituted cinnamic acids, a new class of selective EP(3) antagonists” (Bioorg Med Chem Lett, 2005).
